Laboratory results published in PubChem BioAssay AID623967 (Broad Institute, 2012).
“And” between values parts separate entries of the source, which are not always exact repeats. Identical values can stand only once. The source made the active and inactive calls.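 The calls were made as follows: active = compounds whose fitted dose for half their peak growth loss is at most twice the top usable dose; inconclusive = flat curve with moderate growth loss, or a poor fit; inactive = the rest.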

What was measured:
[1] = C. glabrata growth inhibition on glucose, dose response, glucose medium, OD600, powder samples, set 3 (AID 623967); conditions: Candida glabrata growth in glucose medium, OD600, 48 h; at 3 µM (top of the series)
Method in brief: (§1)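 Material: Candida glabrata cells; doses: test compounds delivered into wells by pin transfer; measure: growth inhibition from reduced OD600; times: 48 h growth exposure at 30 °C, static, humidified; buffer or medium: CSM-glucose medium; controls: amphotericin B 10 µM positive control; signal: optical density at 600 nm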

[2] = tested on: Candida glabrata growth in glucose medium, OD600, 48 h; assay: as above
Method in brief: as §1

For `CCOC(=O)N1C(=O)C2(CCCCC2)N(c2ccc(F)cc2)C1=S`, which activity change, negative = inhibition [1] is on record?
The activity change, negative = inhibition was -12.7% (inactive).

For `CC1/C=C/C=C\C=C\C=C\C=C\C=C\C=C\C(O[C@H]2OC(C)C(O)C(N)C2O)CC2OC(O)(CC(O)CC(O)C(O)CCC(O)CC(O)CC(=O)OC(C)C(C)C1O)CC(O)C2C(=O)O` (stereo partly drawn), which AC50 [2] is on record?
The AC50 was 1.22 µM.

For `CCOC(=O)N1C(=O)C2(CCCCC2)N(c2ccc(C#N)cc2)C1=S`, which activity change, negative = inhibition [1] is on record?
Its activity change, negative = inhibition is -6.49% (inactive).

Which activity change, negative = inhibition [1] does the source give for `C/C=C/[C@@H]1[C@H]2C[C@@H](C)CC[C@@H]2C(C)=C[C@H]1C(=O)c1c(O)c(-c2ccc(O)cc2)c[nH]c1=O` here?
The activity change, negative = inhibition was -1.31% (inactive).

For `CCOC(=O)N1C(=O)C2(CCCCC2)N(c2cccc(C)c2)C1=S`, which activity change, negative = inhibition [1] is on record?
The activity change, negative = inhibition was -8.41% (inactive).

Which activity change, negative = inhibition [1] does the source give for `CCOC(=O)N1C(=O)C2(CCCCC2)N(c2ccc(Cl)cc2)C1=S` here?
Its activity change, negative = inhibition is -9.79% (inactive).

For `CCOC(=O)N1C(=O)C2(CCCCC2)N(c2ccccc2)C1=S`, which activity change, negative = inhibition [1] is on record?
The activity change, negative = inhibition was -11.4% (inactive).

Which activity change, negative = inhibition [1] does the source give for `CCOC(=O)N1C(=O)C2(CCCCC2)N(c2ccc(C)cc2)C1=S` here?
Its activity change, negative = inhibition is -11.3% (inactive) and -13.1% (inactive).
